Measured values: PMC5644278 (Alzheimer's & Dementia : Translational Research & Clinical …, 2016)

Tests used:
[1] = Plasma pharmacokinetics after single intranasal dose of Gln-1062; assay type: in vivo, human; settings: over the Gln-1062 intranasal dose levels
[2] = tested on: Wistar rats; test: 28-day intranasal toxicity study; assay type: in vivo
[3] = Pharmacokinetics of Gln-1062 in female Wistar rats; assay type: in vivo
[4] = tested on: healthy male subjects; test: Adaptive tracking; assay type: in vivo, human
Outline: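 Healthy males got one intranasal spray dose in a double-dummy design with oral capsules: 11 mg for young subjects, 22 or 33 mg for elderly subjects, 6 per dose, with age-matched nasal placebo. NeuroCart tests were run twice before dosing, then at 1, 2, 3, 4, 5, 6, 8 and 10 h after, in a quiet room, one subject per session. Analysis was mixed-model ANOVA: treatment, time and treatment×time fixed, subject random, baseline as covariate.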

[5] = tested on: healthy male subjects; test: VAS nausea, single dose; assay type: in vivo, human; settings: healthy elderly males
[6] = tested on: healthy male subjects; test: Pharmaco-electroencephalography, single dose; assay type: in vivo, human
[7] = tested on: healthy male subjects; test: Treatment emergent adverse events, single dose study; assay type: in vivo, human
[8] = Gln-1062 5.5 mg vs Placebo, healthy young males
[9] = Gln-1062 11 mg vs Placebo, healthy young males
[10] = Gln-1062 22 mg vs Placebo, healthy elderly males
[11] = Gln-1062 33 mg vs Placebo, healthy elderly males
[12] = Gln-1062 44 mg vs Placebo, healthy elderly males
[13] = Gln-1062 5.5 mg, healthy young males, number of subjects, percentage in parentheses
[14] = Gln-1062 5.5 mg, healthy young subjects
[15] = Gln-1062 11 mg, healthy young males, number of subjects, percentage in parentheses
[16] = Gln-1062 11 mg, healthy young subjects
[17] = Gln-1062 22 mg, healthy elderly males, number of subjects, percentage in parentheses
[18] = Gln-1062 22 mg, healthy elderly subjects
[19] = Gln-1062 33 mg, healthy elderly males, number of subjects, percentage in parentheses

`COc1ccc2c3c1O[C@H]1C[C@@H](OC(=O)c4ccccc4)C=C[C@@]31CCN(C)C2` [Gln-1062] gave a Tmax [1] of 15 to 45 min, a half-life [1] of 66 to 168 min and a human equivalent dose ([2]; estimated from the rat NOAEL) of 48 mg. The NOAEL ([2]; intranasal, 28-day, Wistar rats) was 5 mg/kg, the “Brain-to-blood ratio (AUClast brain / AUClast blood)” value ([3]; 5.0 mg/kg Gln-1062 IN) was 8.1 and the “Brain-to-blood ratio (AUClast brain / AUClast blood)” value ([3]; 5.0 mg/kg Gln-1062 IV) was 18.40. The “Brain-to-blood ratio (AUClast brain / AUClast blood)” value ([3]; 20.0 mg/kg Gln-1062 IN) was 10.2, the AUClast ([3]; blood, 5.0 mg/kg Gln-1062 IV) was 528 ng·h/mL and the Cmax ([3]; blood, 5.0 mg/kg Gln-1062 IV) was 650 ng/mL. The AUClast ([3]; brain, 5.0 mg/kg Gln-1062 IV) was 9717 ng·h/g, the Adaptive tracking [4, 8] was 1.96 (−0.88 to 4.80) P = .1581% and the Adaptive tracking [4, 9] was 3.47 (0.52 to 6.42) P = .0247%. The Adaptive tracking [4, 10] was 0.64 (−1.06 to 2.35) P = .4474%, the Adaptive tracking [4, 11] was 1.79 (0.07 to 3.52) P = .0424% and the Adaptive tracking [4, 12] was 0.74 (−0.99 to 2.48) P = .3887%. The “peak of nausea (VAS nausea), time after administration” value [5] was 4 h, the “EEG Alpha Fz-Cz (uV)” value [6, 8] was −13.2% (−30.5% to 8.5%) P = .1914 and the “EEG Alpha Pz-Oz (uV)” value [6, 8] was −8.9% (−23.8% to 8.9%) P = .2782. For the same compound, the “EEG Alpha Fz-Cz (uV)” value [6, 9] was −0.8% (−19.5% to 22.1%) P = .9310, the “EEG Alpha Pz-Oz (uV)” value [6, 9] was −13.1% (−27.2% to 3.7%) P = .1086 and the “EEG Alpha Fz-Cz (uV)” value [6, 10] was 7.8% (−7.0% to 25.1%) P = .3088. For the same compound, the “EEG Alpha Pz-Oz (uV)” value [6, 10] was 13.8% (−5.4% to 36.9%) P = .1633, the “EEG Alpha Fz-Cz (uV)” value [6, 11] was 21.5% (4.8% to 40.8%) P = .0116 and the “EEG Alpha Pz-Oz (uV)” value [6, 11] was 19.7% (−0.2% to 43.6%) P = .0530. The “EEG Alpha Fz-Cz (uV)” value [6, 12] was −10.1% (−24.2% to 6.6%) P = .2121, the “EEG Alpha Pz-Oz (uV)” value [6, 12] was 2.1% (−16.3% to 24.5%) P = .8306 and the “Any event (treatment emerging adverse events)” value (from here on “Any event”) [7, 13] was 6 (100). The Headache [7, 13] was 2 (33.3), the Nasal discomfort [7, 13] was 6 (100) and the Rhinorrhea [7, 13] was 2 (33.3). The Sneezing [7, 13] was 1 (16.7), the “Diarrhea, incidence” value [7, 14] was “did not occur” and the “Vomiting, incidence” value [7, 14] was “did not occur”. For the same compound, the “Cold sweat or hyperhidrosis, incidence” value ([7]; Gln-1062 11 mg) was 16.7%, the “Nausea, incidence” value ([7]; Gln-1062 11 mg, healthy young males) was 16.7% and the “Any event” value [7, 15] was 6 (100). The “Cold sweat or hyperhidrosis” value [7, 15] was 1 (16.7), the Headache [7, 15] was 2 (33.3) and the Nasal discomfort [7, 15] was 6 (100). For the same compound, the Nausea [7, 15] was 1 (16.7), the Rhinorrhea [7, 15] was 4 (66.7) and the Sneezing [7, 15] was 1 (16.7). The Vomiting [7, 15] was 1 (16.7), the “Diarrhea, incidence” value [7, 16] was “did not occur” and the “Vomiting, incidence” value [7, 16] was 16.7%. For the same compound, the “Nausea, incidence” value ([7]; Gln-1062 22 mg, healthy elderly males) was 16.7%, the “Any event” value [7, 17] was 5 (83.3) and the Diarrhea [7, 17] was 1 (16.7). For the same compound, the Headache [7, 17] was 3 (50), the Nasal discomfort [7, 17] was 4 (66.7) and the Nausea [7, 17] was 1 (16.7). The Rhinorrhea [7, 17] was 2 (33.3), the Sneezing [7, 17] was 1 (16.7) and the “Diarrhea, incidence” value [7, 18] was 16.7%. For the same compound, the “Vomiting, incidence” value [7, 18] was “did not occur at all”, the “Any event” value [7, 19] was 5 (83.3) and the Diarrhea [7, 19] was 1 (16.7). For the same compound, the Headache [7, 19] was 2 (33.3) and the Nasal discomfort [7, 19] was 4 (66.7).
